Legend:
recombinant human ACSS2 = recombinant human ACSS2 (Homo sapiens, UniProt Q9NR19); experiment: TranScreener AMP biochemical assay of ACSS2 activity; settings: ratio of IC50 values
Outline: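 Recombinant human ACSS2 at 3 nM in 30 mM HEPES pH 7.4, 140 mM NaCl, 2 mM MgCl2, 2 mM DTT, 0.005% Brij35. Test compound serially diluted in DMSO. Final substrates: 5 mM acetate, 50 μM ATP, 5 μM CoA; 120 min incubation. AMP detected by Tb-anti-AMP antibody/tracer TR-FRET after 30 min. Percent inhibition normalized to no-enzyme (100%) and DMSO (0%) wells; IC50 curves fitted from replicates.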

recombinant human ACSS1 = biological target: T1, recombinant human ACSS1 (Homo sapiens, UniProt Q9NUB1); experiment: TranScreener AMP biochemical assay of ACSS1 activity; settings: regardless of the substrate (acetate or propionate)
T1 sequence (Q9NUB1 38-689): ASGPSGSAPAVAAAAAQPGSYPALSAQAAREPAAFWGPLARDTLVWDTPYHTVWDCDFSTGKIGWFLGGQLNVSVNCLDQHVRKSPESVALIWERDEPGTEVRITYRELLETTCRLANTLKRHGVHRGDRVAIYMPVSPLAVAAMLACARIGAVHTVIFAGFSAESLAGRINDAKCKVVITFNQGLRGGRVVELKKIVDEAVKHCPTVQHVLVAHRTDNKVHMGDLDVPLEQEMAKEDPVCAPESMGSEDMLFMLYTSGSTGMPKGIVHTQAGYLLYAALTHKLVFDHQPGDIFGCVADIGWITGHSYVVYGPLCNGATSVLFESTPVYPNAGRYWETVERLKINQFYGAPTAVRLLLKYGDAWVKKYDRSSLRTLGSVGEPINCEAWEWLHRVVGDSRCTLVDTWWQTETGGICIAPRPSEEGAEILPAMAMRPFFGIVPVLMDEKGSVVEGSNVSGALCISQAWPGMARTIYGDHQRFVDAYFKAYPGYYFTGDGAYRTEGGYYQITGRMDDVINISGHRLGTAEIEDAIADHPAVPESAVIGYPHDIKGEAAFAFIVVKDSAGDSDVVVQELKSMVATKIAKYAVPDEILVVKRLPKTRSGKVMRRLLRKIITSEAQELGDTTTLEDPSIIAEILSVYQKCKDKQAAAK
Outline: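 Test compound was serially diluted in DMSO and added to ACSS1 (2 nM) or ACSS3 (25 nM). Acetate reaction: HEPES pH 7.4 buffer with 140 mM NaCl; final 5 mM acetate, 50 μM ATP, 5 μM CoA. Propionate reaction: HEPES/KCl/CHAPS buffer; final 5 mM propionate, 10 μM ATP, 100 μM CoA. Incubation 120 min, then AMP detected by terbium-antibody/tracer TR-FRET after 30 min. Percent inhibition was set against no-enzyme and DMSO controls.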

[1] = Mouse liver microsomal stability; assay type: in vitro ADME; settings: 0.5 μM compound, 0.5 mg/mL microsomes; compared with VY-3-249
Outline: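 Incubations: 0.5 μM compound, 0.5 mg/mL liver microsomes, NADPH-regenerating system, potassium phosphate pH 7.4. Timed aliquots quenched in acetonitrile with internal standard; no-cofactor controls run. LC-MS/MS analyte/internal-standard peak-area ratios. Elimination constant fitted by nonlinear regression; t1/2 from k = 0.693/t1/2. CLint scaled with 48 (mouse) or 39.7 (human) mg protein/g liver. n = 1.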

[2] = Pharmacokinetic analysis in CD-1 mice; assay type: in vivo, mouse; settings: oral gavage 30 mg/kg, intravenous 2 mg/kg, intraperitoneal 10 mg/kg
Outline: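 Formulation: 10% DMSO, 10% Solutol, 80% PBS. Dosing in CD-1 mice based on 28 g average weight. Three mice per time point; trunk blood collected into K2-EDTA and kept on wet ice until centrifugation. Plasma extracted in acetonitrile/water with tolbutamide internal standard, centrifuged, supernatant analysed by LC-MS. Mean ± S.D.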

SKBr3 cells [3] = experiment: 13C2-acetate labeling of palmitate in SKBr3 cells; assay type: cell-based, human; settings: SKBr3, 100 μM 13C2-acetate, 24 hr, N10 and H1 conditions
Outline: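 SKBr3 cells were grown 24 h in serum-like modified Eagle's medium with 100 μM 13C2-acetate, either in N10 (normoxia, 10% dialyzed FBS) or H1 (1% O2, 1% dialyzed FBS), with vehicle or test compound. Lipids were extracted with methanol/chloroform/PBS, saponified in 0.3 M KOH in 90% methanol at 70°C for 1 h, then hexane-extracted. Palmitate labeling was measured by C18 LC-MS; mean ± S.D., n = 3.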

SKBr3 cells [4] = experiment: Growth of SKBr3 cells; assay type: cell-based, human; settings: SKBr3, 10 μM, 72 hours, H1 conditions, 200 μM sodium acetate
A7C11 cells = experiment: 13C2-acetate labeling of palmitate in A7C11 cells; assay type: cell-based, mouse; settings: A7C11, N10 and H1, 24 hr, 100 μM 13C2-acetate
Outline: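 Cells labeled 24 h with 100 μM 13C2-acetate in SMEM under N10 (normoxia, 10% dialyzed FBS) or H1 (1% O2, 1% dialyzed FBS). Vehicle or test compound present; for BT474 in H1, a 10-fold dilution series. Lipids extracted with methanol/chloroform/PBS, saponified in 0.3 M KOH/90% methanol at 70°C for 1 h, then hexane-extracted. Palmitate labeling read by C18 reverse-phase LC-MS. n = 3, mean ± S.D.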

Brpkp110 cells = experiment: 13C6-glucose dependent palmitate synthesis in Brpkp110 cells; assay type: cell-based, mouse; settings: Brpkp110, normoxia, 10% dialyzed FBS
Outline: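 Cells grown 4 h under normoxia in SMEM with 10% dialyzed FBS and 5.5 mM uniformly labeled 13C6-glucose. Lipids extracted with methanol/chloroform/PBS and saponified in 0.3 M KOH in 90% methanol at 70°C for 1 h. Fatty acids recovered into hexane and palmitate labeling measured by C18 reverse-phase LC-MS.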

sgACSS2 Brpkp110 tumors = experiment: sgACSS2 Brpkp110 tumor growth in mice; assay type: in vivo, mouse; settings: sgACSS2 Brpkp110 (ACSS2 knockout) tumors
Outline: (§1)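 Parental or CRISPR-Cas9 sgAcss2 cells (lentiviral, blasticidin-selected pools) implanted subcutaneously into 5–6-week-old female NSG mice in PBS:Matrigel: A7C11 at 5×10^5, Brpkp110 at 5×10^5. Calipers read tumors three times weekly. Volume = (L × W²)/2, L being the longer measurement; not blinded.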

A7C11 tumors = experiment: A7C11 tumor growth in mice; assay type: in vivo, mouse; settings: A7C11 (ACSS2 low) tumors
Outline: as §1

Sequence of recombinant human ACSS2 (Q9NR19 whole entry): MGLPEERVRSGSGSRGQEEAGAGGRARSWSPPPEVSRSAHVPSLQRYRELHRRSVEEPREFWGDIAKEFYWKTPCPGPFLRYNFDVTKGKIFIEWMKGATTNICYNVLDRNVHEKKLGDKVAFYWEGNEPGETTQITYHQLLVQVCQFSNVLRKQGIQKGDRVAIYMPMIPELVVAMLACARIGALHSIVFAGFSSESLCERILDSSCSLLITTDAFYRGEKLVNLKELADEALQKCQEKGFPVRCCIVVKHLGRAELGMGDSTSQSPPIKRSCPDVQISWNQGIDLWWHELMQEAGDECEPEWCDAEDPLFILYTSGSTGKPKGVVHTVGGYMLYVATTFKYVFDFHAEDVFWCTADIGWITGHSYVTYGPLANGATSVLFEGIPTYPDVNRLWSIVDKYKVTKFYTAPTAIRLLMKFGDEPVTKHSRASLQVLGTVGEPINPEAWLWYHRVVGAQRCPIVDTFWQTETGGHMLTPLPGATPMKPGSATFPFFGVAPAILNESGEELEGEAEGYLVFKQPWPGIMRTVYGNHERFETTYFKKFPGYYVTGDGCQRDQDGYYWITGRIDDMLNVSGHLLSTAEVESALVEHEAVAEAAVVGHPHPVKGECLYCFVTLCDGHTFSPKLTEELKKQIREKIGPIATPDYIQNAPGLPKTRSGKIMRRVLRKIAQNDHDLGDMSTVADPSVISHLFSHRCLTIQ

potency relative to VY-3-249 (recombinant human ACSS2): ~30 fold | stability in mouse liver microsomal assay [1]: superior stability | exposure [2]: good exposure
SMILES: CCn1c(C(O)(c2ccccc2)c2ccccc2)nc2ccc(C(=O)NC[C@@H](C)O)cc21 [VY-3-135, (R)-1-ethyl-2-(hydroxydiphenylmethyl)-N-(2-hydroxypropyl)-1H-benzo[d]imidazole-6-carboxamide]
inhibitory activity towards ACSS1 (recombinant human ACSS1): neither VY-3-249 nor VY-3-135 displayed any inhibitory activity | absorption [2]: completely absorbed by all routes of administration | fatty acid (palmitate) synthesis from 13C2-acetate (SKBr3 cells [3]): completely blocked fatty acid synthesis from acetate | cell growth (SKBr3 cells [4]): modest growth inhibition | acetate dependent labeling of palmitate by 13C2-acetate (A7C11 cells): efficiently blocked | 13C6-glucose dependent palmitate synthesis (Brpkp110 cells): did not affect | tumor growth (sgACSS2 Brpkp110 tumors): no further effect on tumor growth | tumor growth (A7C11 tumors): but not WHIM12 and A7C11 tumors

From PMC8026699 (Cancer research, 2021)
